Results as given in ChEMBL document CHEMBL2062460, “Disubstituted thiourea derivatives and their activity on CNS: synthesis and biological evaluation” (Eur J Med Chem, 2012).
Converted amounts (≈) assume the structure as drawn. The source made the active and inactive calls. No cut-off for these calls is given here.

Experiments:
[1] = system: Enterococcus hirae; assay: Antibacterial activity against Enterococcus hirae ATCC 10541 after 18 hrs by twofold serial agar dilution technique; type: functional; settings: ATCC 10541, 18 h
[2] = system: Staphylococcus epidermidis; assay: Antibacterial activity against Staphylococcus epidermidis ATCC 12228 after 18 hrs by twofold serial agar dilution technique; type: functional; settings: ATCC 12228, 18 h
Procedure, shortened: (§1)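 Twofold serial agar dilution on Mueller–Hinton II agar, following CLSI guidelines. Compounds were dissolved in methanol or DMSO and tested at final agar concentrations of 3.125–400 µg/mL. Final inoculum was 10^4 CFU/mL.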

[3] = system: Staphylococcus aureus; assay: Antibacterial activity against Staphylococcus aureus ATCC 6538 at 400 ug/disc after 18 hrs by disc diffusion method; type: functional; settings: ATCC 6538, 18 h, read-out: DIZ
Procedure, shortened: (§2)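 Disc diffusion per CLSI on Mueller–Hinton II agar; 9 mm paper discs loaded from methanol or DMSO solutions to 400 µg per disc, dried; growth inhibition zone diameter read after 18 h at 35 °C.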

[4] = system: Pseudomonas aeruginosa; assay: Antibacterial activity against Pseudomonas aeruginosa ATCC 15442 at 400 ug/disc after 18 hrs by disc diffusion method; type: functional, organism-based; procedure, shortened: as §2
[5] = system: Staphylococcus aureus; assay: Antibacterial activity against methicillin-susceptible Staphylococcus aureus clinical isolate 369/09 after 18 hrs by twofold serial agar dilution technique; type: functional; settings: clinical isolate 369/09, 18 h
Procedure, shortened: (§3)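 Clinical isolates came from patients in Warsaw Medical University Hospitals and were classed as methicillin-susceptible or -resistant. MIC was determined by twofold serial agar dilution on Mueller–Hinton II agar (CLSI), 3.125–400 µg/mL in agar, with compounds in methanol or DMSO. Inoculum was 10^4 CFU/mL and plates were read after 18 h at 35 °C.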

[6] = system: Escherichia coli; assay: Antibacterial activity against Escherichia coli ATCC 25922 at 400 ug/disc after 18 hrs by disc diffusion method; type: functional, organism-based; procedure, shortened: as §2
[7] = system: Staphylococcus aureus; assay: Antibacterial activity against methicillin-susceptible Staphylococcus aureus clinical isolate 261/08 after 18 hrs by twofold serial agar dilution technique; type: functional; settings: clinical isolate 261/08, 18 h; procedure, shortened: as §3
[8] = system: Staphylococcus aureus; assay: Antibacterial activity against methicillin-resistant Staphylococcus aureus clinical isolate 356/09 after 18 hrs by twofold serial agar dilution technique; type: functional; settings: clinical isolate 356/09, 18 h; procedure, shortened: as §3
[9] = system: Micrococcus luteus; assay: Antibacterial activity against Micrococcus luteus ATCC 9341 after 18 hrs by twofold serial agar dilution technique; type: functional; settings: ATCC 9341, 18 h
[10] = system: Staphylococcus aureus; assay: Antibacterial activity against methicillin-susceptible Staphylococcus aureus clinical isolate 269/08 after 18 hrs by twofold serial agar dilution technique; type: functional; settings: clinical isolate 269/08, 18 h; procedure, shortened: as §3
[11] = system: Candida albicans; assay: Antifungal activity against Candida albicans ATCC 10231 at 400 ug/disc after 18 hrs by disc diffusion method; type: functional, organism-based
Procedure, shortened: (§4)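 Yeasts tested by disc diffusion (CLSI) on RPMI agar with 2% glucose; 9 mm paper discs bearing 400 µg compound from methanol or DMSO solution; inhibition zone diameter read after 18 h at 35 °C.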

[12] = system: Staphylococcus aureus; assay: Antibacterial activity against methicillin-susceptible Staphylococcus aureus clinical isolate 339/09 after 18 hrs by twofold serial agar dilution technique; type: functional; settings: clinical isolate 339/09, 18 h; procedure, shortened: as §3
[13] = system: Staphylococcus aureus; assay: Antibacterial activity against Staphylococcus aureus ATCC 29213 after 18 hrs by twofold serial agar dilution technique; type: functional; settings: ATCC 29213, 18 h; procedure, shortened: as §1
[14] = system: Pseudomonas aeruginosa; assay: Antibacterial activity against Pseudomonas aeruginosa NCTC 6749 at 400 ug/disc after 18 hrs by disc diffusion method; type: functional, organism-based; procedure, shortened: as §2
[15] = system: Staphylococcus aureus; assay: Antibacterial activity against methicillin-resistant Staphylococcus aureus clinical isolate 275/08 after 18 hrs by twofold serial agar dilution technique; type: functional; settings: clinical isolate 275/08, 18 h; procedure, shortened: as §3
[16] = system: Candida albicans; assay: Antifungal activity against Candida albicans ATCC 90028 at 400 ug/disc after 18 hrs by disc diffusion method; type: functional, organism-based; procedure, shortened: as §4
[17] = system: Candida parapsilosis; assay: Antifungal activity against Candida parapsilosis ATCC 22019 at 400 ug/disc after 18 hrs by disc diffusion method; type: functional, organism-based; procedure, shortened: as §4
[18] = system: Staphylococcus aureus; assay: Antibacterial activity against methicillin-resistant Staphylococcus aureus clinical isolate 329/08 after 18 hrs by twofold serial agar dilution technique; type: functional; settings: clinical isolate 329/08, 18 h; procedure, shortened: as §3
[19] = system: Staphylococcus epidermidis; assay: Antibacterial activity against Staphylococcus epidermidis ATCC 12228 at 400 ug/disc after 18 hrs by disc diffusion method; type: functional; settings: ATCC 12228, 18 h, read-out: DIZ; procedure, shortened: as §2
[20] = system: Escherichia coli; assay: Antibacterial activity against Escherichia coli ATCC 10538 at 400 ug/disc after 18 hrs by disc diffusion method; type: functional, organism-based; procedure, shortened: as §2
[21] = system: Pseudomonas aeruginosa; assay: Antibacterial activity against Pseudomonas aeruginosa ATCC 27853 at 400 ug/disc after 18 hrs by disc diffusion method; type: functional, organism-based; procedure, shortened: as §2
[22] = system: Staphylococcus aureus; assay: Antibacterial activity against methicillin-resistant Staphylococcus aureus clinical isolate 307/08 after 18 hrs by twofold serial agar dilution technique; type: functional; settings: clinical isolate 307/08, 18 h; procedure, shortened: as §3
[23] = system: Staphylococcus aureus; assay: Antibacterial activity against Staphylococcus aureus ATCC 25923 after 18 hrs by twofold serial agar dilution technique; type: functional; settings: ATCC 25923, 18 h; procedure, shortened: as §1
[24] = system: Staphylococcus aureus; assay: Antibacterial activity against methicillin-resistant Staphylococcus aureus clinical isolate 309/08 after 18 hrs by twofold serial agar dilution technique; type: functional; settings: clinical isolate 309/08, 18 h; procedure, shortened: as §3
[25] = system: Staphylococcus aureus; assay: Antibacterial activity against methicillin-susceptible Staphylococcus aureus clinical isolate 267/08 after 18 hrs by twofold serial agar dilution technique; type: functional; settings: clinical isolate 267/08, 18 h; procedure, shortened: as §3
[26] = system: Bacillus cereus; assay: Antibacterial activity against Bacillus cereus ATCC 11778 at 400 ug/disc after 18 hrs by disc diffusion method; type: functional; settings: ATCC 11778, 18 h, read-out: DIZ; procedure, shortened: as §2
[27] = system: Staphylococcus aureus; assay: Antibacterial activity against methicillin-resistant Staphylococcus aureus clinical isolate 306/08 after 18 hrs by twofold serial agar dilution technique; type: functional; settings: clinical isolate 306/08, 18 h; procedure, shortened: as §3
[28] = system: Bacillus subtilis; assay: Antibacterial activity against Bacillus subtilis ATCC 6633 after 18 hrs by twofold serial agar dilution technique; type: functional; settings: ATCC 6633, 18 h
[29] = system: Staphylococcus aureus; assay: Antibacterial activity against methicillin-susceptible Staphylococcus aureus clinical isolate 268/08 after 18 hrs by twofold serial agar dilution technique; type: functional; settings: clinical isolate 268/08, 18 h; procedure, shortened: as §3
[30] = system: Staphylococcus aureus; assay: Antibacterial activity against methicillin-resistant Staphylococcus aureus clinical isolate 277/08 after 18 hrs by twofold serial agar dilution technique; type: functional; settings: clinical isolate 277/08, 18 h; procedure, shortened: as §3
[31] = system: Staphylococcus aureus; assay: Antibacterial activity against Staphylococcus aureus NCTC 4163 at 400 ug/disc after 18 hrs by disc diffusion method; type: functional; settings: NCTC 4163, 18 h, read-out: DIZ; procedure, shortened: as §2
[32] = system: Staphylococcus aureus; assay: Antibacterial activity against methicillin-susceptible Staphylococcus aureus clinical isolate 372/09 after 18 hrs by twofold serial agar dilution technique; type: functional; settings: clinical isolate 372/09, 18 h; procedure, shortened: as §3

For `Fc1ccccc1NC(=S)Nc1nc[nH]n1`, which MIC [1] is on record?
The MIC was 400 µg/mL (≈ 1690 µM).

What about the MIC [2] of the same compound?
Its MIC is 200 µg/mL (≈ 843 µM).

And the zone of inhibition at 400 µg/disc [3]?
Its zone of inhibition at 400 µg/disc is 12 mm.

What about the “diameter of the inhibition zone (DIZ)” value [4] of the same compound?
The value was “inactive”.

And the MIC [5]?
The MIC was greater than 400 µg/mL.

What about the “diameter of the inhibition zone (DIZ)” value [6] of the same compound?
Its value is “inactive”.

What about the MIC [7] of the same compound?
Its MIC is greater than 400 µg/mL.

And the MIC [8]?
Its MIC is greater than 400 µg/mL.

And the MIC [9]?
Its MIC is 100 µg/mL (≈ 421 µM).

What about the MIC [10] of the same compound?
Its MIC is greater than 400 µg/mL.

And the “diameter of the inhibition zone (DIZ)” value [11]?
The value was “inactive”.

And the MIC [12]?
Its MIC is greater than 400 µg/mL.

What about the MIC [13] of the same compound?
Its MIC is 200 µg/mL (≈ 843 µM).

And the “diameter of the inhibition zone (DIZ)” value [14]?
Its value is “inactive”.

And the MIC [15]?
Its MIC is greater than 400 µg/mL.

What about the “diameter of the inhibition zone (DIZ)” value [16] of the same compound?
The value was “inactive”.

What about the “diameter of the inhibition zone (DIZ)” value [17] of the same compound?
Its value is “inactive”.

What about the MIC [18] of the same compound?
The MIC was greater than 400 µg/mL.

And the zone of inhibition at 400 µg/disc [19]?
The zone of inhibition at 400 µg/disc was 11 mm.

What about the “diameter of the inhibition zone (DIZ)” value [20] of the same compound?
The value was “inactive”.

And the “diameter of the inhibition zone (DIZ)” value [21]?
The value was “inactive”.

And the MIC [22]?
Its MIC is greater than 400 µg/mL.

And the MIC [23]?
Its MIC is 200 µg/mL (≈ 843 µM).

What about the MIC [24] of the same compound?
The MIC was greater than 400 µg/mL.

What about the MIC [25] of the same compound?
Its MIC is greater than 400 µg/mL.

And the zone of inhibition at 400 µg/disc [26]?
Its zone of inhibition at 400 µg/disc is 11 mm.

What about the MIC [27] of the same compound?
The MIC was greater than 400 µg/mL.

What about the MIC [28] of the same compound?
The MIC was 100 µg/mL (≈ 421 µM).

And the MIC [29]?
The MIC was greater than 400 µg/mL.

And the MIC [30]?
The MIC was greater than 400 µg/mL.

What about the zone of inhibition at 400 µg/disc [31] of the same compound?
The zone of inhibition at 400 µg/disc was 12 mm.

What about the MIC [32] of the same compound?
Its MIC is greater than 400 µg/mL.

How did the MIC [1] turn out when `Fc1cccc(NC(=S)Nc2nc[nH]n2)c1` was run?
Its MIC is 400 µg/mL (≈ 1690 µM).

What about the MIC [2] of the same compound?
Its MIC is 50 µg/mL (≈ 211 µM).

And the zone of inhibition at 400 µg/disc [3]?
The zone of inhibition at 400 µg/disc was 15 mm.

And the “diameter of the inhibition zone (DIZ)” value [4]?
The value was “inactive”.

What about the MIC [5] of the same compound?
Its MIC is 12.5 µg/mL (≈ 52.7 µM).

And the “diameter of the inhibition zone (DIZ)” value [6]?
Its value is “inactive”.

And the MIC [7]?
Its MIC is 25 µg/mL (≈ 105 µM).

And the MIC [8]?
The MIC was 12.5 µg/mL (≈ 52.7 µM).

What about the MIC [9] of the same compound?
The MIC was 50 µg/mL (≈ 211 µM).

What about the MIC [10] of the same compound?
The MIC was 12.5 µg/mL (≈ 52.7 µM).

What about the “diameter of the inhibition zone (DIZ)” value [11] of the same compound?
Its value is “inactive”.

And the MIC [12]?
The MIC was 12.5 µg/mL (≈ 52.7 µM).

And the MIC [13]?
The MIC was 50 µg/mL (≈ 211 µM).

And the “diameter of the inhibition zone (DIZ)” value [14]?
The value was “inactive”.

What about the MIC [15] of the same compound?
The MIC was 25 µg/mL (≈ 105 µM).

And the “diameter of the inhibition zone (DIZ)” value [16]?
Its value is “inactive”.

What about the “diameter of the inhibition zone (DIZ)” value [17] of the same compound?
Its value is “inactive”.

What about the MIC [18] of the same compound?
The MIC was 12.5 µg/mL (≈ 52.7 µM).

What about the zone of inhibition at 400 µg/disc [19] of the same compound?
Its zone of inhibition at 400 µg/disc is 22 mm.

And the “diameter of the inhibition zone (DIZ)” value [20]?
Its value is “inactive”.

What about the “diameter of the inhibition zone (DIZ)” value [21] of the same compound?
Its value is “inactive”.

And the MIC [22]?
The MIC was 12.5 µg/mL (≈ 52.7 µM).

And the MIC [23]?
The MIC was 50 µg/mL (≈ 211 µM).

What about the MIC [24] of the same compound?
Its MIC is 12.5 µg/mL (≈ 52.7 µM).

What about the MIC [25] of the same compound?
The MIC was 25 µg/mL (≈ 105 µM).

And the zone of inhibition at 400 µg/disc [26]?
The zone of inhibition at 400 µg/disc was 14 mm.

And the MIC [27]?
The MIC was 12.5 µg/mL (≈ 52.7 µM).

And the MIC [28]?
Its MIC is 50 µg/mL (≈ 211 µM).

What about the MIC [29] of the same compound?
Its MIC is 25 µg/mL (≈ 105 µM).

What about the MIC [30] of the same compound?
The MIC was 12.5 µg/mL (≈ 52.7 µM).

What about the zone of inhibition at 400 µg/disc [31] of the same compound?
The zone of inhibition at 400 µg/disc was 16 mm.

What about the MIC [32] of the same compound?
Its MIC is 25 µg/mL (≈ 105 µM).
